Data on 15 compounds can be found in ChEMBL document CHEMBL5523690, “Synergistic effect of tryptamine-urea derivatives to overcome the chromosomally-mediated colistin resistance in Klebsiella pneumoniae” (Bioorg Med Chem, 2024).

Common to all, as to format: functional
The test system of test [1] is Klebsiella pneumoniae. The test is described as follows: Antibacterial activity against chromosomally-mediated resistant Klebsiella pneumoniae BA03057 assessed as inhibition of visible bacterial growth measured after 20 hrs under aerobic condition by two fold serial dilution assay.
Test [2] has as its system Escherichia coli. The test is described as follows: Colistin adjuvant activity against colistin-resistant Escherichia coli A50 assessed as colistin MIC by measuring potentiation fold incubated for 24 hrs under aerobic condition by two fold serial dilution method relative to colistin alone.
Test [3] has as its system Pseudomonas aeruginosa. Briefly: Antibacterial activity against chromosomally-mediated colistin resistant Pseudomonas aeruginosa 1002 assessed as inhibition of visible bacterial growth measured after 20 hrs under aerobic condition by two fold serial dilution assay.
Test [4] concerns Pseudomonas aeruginosa. The test is described as follows: Antibacterial activity against chromosomally-mediated colistin resistant Pseudomonas aeruginosa 15080 assessed as inhibition of visible bacterial growth measured after 20 hrs under aerobic condition by two fold serial dilution assay.
The test system of test [5] is Klebsiella pneumoniae. Briefly: Colistin adjuvant activity against colistin-resistant Klebsiella pneumoniae BA03057 assessed as colistin MIC by measuring potentiation fold incubated for 24 hrs under aerobic condition by two fold serial dilution method relative to colistin alone.
Test [6] deals with Escherichia coli. Briefly: Antibacterial activity against Escherichia coli ATCC25922 assessed as inhibition of visible bacterial growth measured after 20 hrs under aerobic condition by two fold serial dilution assay. In short, it runs like this:
(§1)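 Broth microdilution following EUCAST. Compound was tested at final well concentrations of 0.25–128 µg/mL against 5.10^5 CFU/mL inoculum, incubated 20 h at 37 °C aerobically. MIC was taken as the lowest concentration with no visible growth. There were three independent experiments per strain.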

Test [7] concerns Klebsiella pneumoniae. Briefly: Antibacterial activity against Klebsiella pneumoniae ATCC700603 assessed as inhibition of visible bacterial growth measured after 20 hrs under aerobic condition by two fold serial dilution assay. The essentials:
as §1

The subject of test [8] is Pseudomonas aeruginosa. Briefly: Antibacterial activity against chromosomally-mediated colistin resistant Pseudomonas aeruginosa 10039 assessed as inhibition of visible bacterial growth measured after 20 hrs under aerobic condition by two fold serial dilution assay.
Test [9] has as its system Escherichia coli. Briefly: Antibacterial activity against colistin resistant Escherichia coli NTCC 13846 harboring mcr-1 gene assessed as inhibition of visible bacterial growth measured after 20 hrs under aerobic condition by two fold serial dilution assay.
The test system of test [10] is Pseudomonas aeruginosa. Briefly: Antibacterial activity against Pseudomonas aeruginosa ATCC27853 assessed as inhibition of visible bacterial growth measured after 20 hrs under aerobic condition by two fold serial dilution assay. In short, it runs like this:
as §1

Test [11] concerns Escherichia coli. Briefly: Antibacterial activity against colistin resistant Escherichia coli A50 harboring mcr-1 gene assessed as inhibition of visible bacterial growth measured after 20 hrs under aerobic condition by two fold serial dilution assay.
In test [12] the test system is Escherichia coli. The test is described as follows: Colistin adjuvant activity against colistin-resistant Escherichia coli A50 assessed as antibacterial effect by measuring colistin MIC incubated for 24 hrs under aerobic condition by two fold serial dilution method.
Test [13] deals with Klebsiella pneumoniae. Briefly: Colistin adjuvant activity against colistin-resistant Klebsiella pneumoniae BA03057 assessed as antibacterial effect by measuring colistin MIC incubated for 24 hrs under aerobic condition by two fold serial dilution method.
Test [14] has as its system Klebsiella pneumoniae. Briefly: Synergistic antibacterial activity against Klebsiella pneumoniae BA03057 assessed as fractional inhibitory concentration index incubated for 24 hrs under aerobic condition in presence of colistin by checkerboard assay. In short, it runs like this: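 Checkerboard against KP BA03057 at 5.10^5 CFU/mL. Colistin was two-fold diluted 0–64 µg/mL across compound two-fold diluted 0–100 µM. Plates were incubated 24 h at 37 °C aerobically and absorbance read at 600 nm. FICI = MIC(compound, combined)/MIC(compound alone) + MIC(colistin, combined)/MIC(colistin alone), with synergy at FICI < 0.5. Plates were run in duplicate.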

Regarding `O=C(NCCc1c[nH]c2ccccc12)Nc1ccccc1F`, the minimum inhibitory concentration (MIC) in [1], in [3], in [4], in test [6], in test [7] and in test [8] was greater than 128 µg/mL in each case. The minimum inhibitory concentration (MIC) in test [9] was greater than 128 µg/mL; in test [10] it was greater than 128 µg/mL; in [11] it was greater than 128 µg/mL; in test [12], 8 µg/mL; in test [13] it was 8 µg/mL. Moreover, the “fold change (FC)” value in test [2] is 1; in [5], 0.125.

Turning to `O=C(NCCc1c[nH]c2ccccc12)Nc1ccc(C(F)(F)F)cc1`, the minimal inhibitory concentration (MIC) in test [1], in test [3], in [4], in [6], in test [7] and in [8] was greater than 128 µg/mL throughout. Further, the MIC in [9] is greater than 128 µg/mL; in test [10] it was greater than 128 µg/mL; in test [11], greater than 128 µg/mL; in [12], 8 µg/mL; in [13], 2 µg/mL. The “fold change (FC)” value in [2] is on record as 1; in test [5], 0.031. Further, the “fractional inhibitory concentration index (FICI)” value in [14] worked out at 0.167.

For `O=C(NCCc1c[nH]c2ccccc12)Nc1ccccc1Cl`, the minimum inhibitory concentration (MIC) in test [1], in test [3], in test [4], in test [6], in test [7] and in [8] was greater than 128 µg/mL each time. Also, the MIC in [9] was greater than 128 µg/mL; in test [10], greater than 128 µg/mL; in test [11] it was greater than 128 µg/mL; in test [12], 8 µg/mL; in [13], 8 µg/mL. For the same compound, the “fold change (FC)” value in test [2] was found to be 1; in [5] it was 0.125.

On to COLISTIN, for which the MIC in test [1] worked out at 64 µg/mL; in [3], 2 µg/mL; in test [4] it was 2 µg/mL; in test [6], 0.25 µg/mL; in test [7], 0.5 µg/mL; in [8], 4 µg/mL. Moreover, the MIC was found to be 2 µg/mL in test [9], 2 µg/mL in [10] and 8 µg/mL in test [11].

For the compound `O=C(NCCc1c[nH]c2ccccc12)Nc1ccc(F)cc1`, the MIC in [1], in [3], in [4], in test [6], in test [7] and in test [8] was greater than 128 µg/mL throughout. For the same compound, the MIC in [9] was greater than 128 µg/mL; in test [10], greater than 128 µg/mL; in test [11] it was greater than 128 µg/mL; in [12], 4 µg/mL; in test [13] it was 8 µg/mL. Besides, the “fold change (FC)” value in [2] was found to be 0.5; in test [5], 0.125.

For the compound `Cc1ccc(NC(=O)NCCc2c[nH]c3ccccc23)cc1`, the MIC in test [1], in test [3], in test [4], in test [6], in test [7] and in test [8] was greater than 128 µg/mL each time. For the same compound, the minimal inhibitory concentration (MIC) in test [9] is greater than 128 µg/mL; in test [10], greater than 128 µg/mL; in test [11], greater than 128 µg/mL; in [12], 4 µg/mL; in [13], 8 µg/mL. In addition, the “fold change (FC)” value in test [2] stood at 0.5; in test [5], 0.125.

As for `CCCNC(=O)NCCc1c[nH]c2ccccc12`, the MIC in test [1], in test [3], in test [4], in [6], in test [7] and in test [8] was greater than 128 µg/mL in each case. For the same compound, the MIC in test [9] was greater than 128 µg/mL; in [10], greater than 128 µg/mL; in test [11] it was greater than 128 µg/mL; in test [12] it was 4 µg/mL; in test [13], 8 µg/mL. For the same compound, the “fold change (FC)” value in [2] came out at 0.5; in [5], 0.125.

For `O=C(NCCc1c[nH]c2ccccc12)NCc1ccccc1`, the MIC in test [1], in test [3], in test [4], in test [6], in [7] and in test [8] was greater than 128 µg/mL throughout. Further, the minimum inhibitory concentration (MIC) in [9] is greater than 128 µg/mL; in test [10], greater than 128 µg/mL; in test [11], greater than 128 µg/mL; in test [12] it was 4 µg/mL; in [13], 8 µg/mL. Besides, the “fold change (FC)” value is listed as 0.5 in test [2] and 0.125 in [5].

For `O=C(NCCc1c[nH]c2ccccc12)Nc1ccccc1`, the MIC in test [1], in [3], in [4], in [6], in [7] and in test [8] was greater than 128 µg/mL throughout. In addition, the MIC in test [9] is greater than 128 µg/mL; in [10] it was greater than 128 µg/mL; in [11], greater than 128 µg/mL; in test [12] it was 8 µg/mL; in test [13] it was 8 µg/mL. In addition, the “fold change (FC)” value in test [2] is recorded as 1; in test [5], 0.125.

For the compound `O=C(NCCc1c[nH]c2ccccc12)Nc1cc(Cl)cc(Cl)c1`, the minimum inhibitory concentration (MIC) in test [1], in test [3], in test [4], in test [6], in test [7] and in test [8] was greater than 128 µg/mL throughout. Moreover, the minimum inhibitory concentration (MIC) in test [9] is greater than 128 µg/mL; in test [10], greater than 128 µg/mL; in [11], greater than 128 µg/mL; in test [12], 2 µg/mL; in test [13], 2 µg/mL. Moreover, the “fold change (FC)” value in test [2] was 0.25; in test [5] it was 0.031.

With `CC(C)c1ccc(NC(=O)NCCc2c[nH]c3ccccc23)cc1`, the minimal inhibitory concentration (MIC) in [1], in [3], in test [4], in test [6], in test [7] and in test [8] was greater than 128 µg/mL each time. In addition, the MIC in test [9] was greater than 128 µg/mL; in test [10] it was greater than 128 µg/mL; in test [11] it was greater than 128 µg/mL; in test [12], 4 µg/mL; in test [13], 16 µg/mL. For the same compound, the “fold change (FC)” value came to 0.5 in test [2] and 0.25 in [5].

Consider `CC(C)(C)NC(=O)NCCc1c[nH]c2ccccc12`, for which the MIC in test [1], in test [3], in test [4], in [6], in test [7] and in test [8] was greater than 128 µg/mL throughout. In addition, the MIC in test [9] was greater than 128 µg/mL; in test [10], greater than 128 µg/mL; in test [11] it was greater than 128 µg/mL; in test [12] it was 8 µg/mL; in test [13] it was 8 µg/mL. Further, the figures for the “fold change (FC)” value in test [2] and in test [5] were 1 and 0.125, respectively.

Take `O=C(NCCc1c[nH]c2ccccc12)Nc1cccc(Br)c1`: the MIC in [1], in test [3], in [4], in test [6], in test [7] and in [8] was greater than 128 µg/mL throughout. Also, the MIC in test [9] was greater than 128 µg/mL; in test [10], greater than 128 µg/mL; in [11], greater than 128 µg/mL; in test [12], 8 µg/mL; in test [13], 8 µg/mL. Further, the figures for the “fold change (FC)” value in [2] and in test [5] were 1 and 0.125, respectively.

For `O=C(NCCc1c[nH]c2ccccc12)Nc1ccc(Br)cc1`, the MIC in test [1], in test [3], in test [4], in test [6], in test [7] and in test [8] was greater than 128 µg/mL throughout. The minimal inhibitory concentration (MIC) in test [9] was greater than 128 µg/mL; in [10], greater than 128 µg/mL; in test [11], greater than 128 µg/mL; in [12], 2 µg/mL; in test [13], 8 µg/mL. The figures for the “fold change (FC)” value in test [2] and in test [5] were 0.25 and 0.125, respectively.

Take `COc1ccc(NC(=O)NCCc2c[nH]c3ccccc23)cc1`: the MIC in [1], in test [3], in test [4], in test [6], in test [7] and in [8] was greater than 128 µg/mL throughout. In addition, the minimum inhibitory concentration (MIC) in test [9] is greater than 128 µg/mL; in test [10], greater than 128 µg/mL; in [11], greater than 128 µg/mL; in [12] it was 4 µg/mL; in test [13], 16 µg/mL. The “fold change (FC)” value in [2] was determined as 0.5; in test [5], 0.25.
